Assay results: paper PMC2937276 (Molecular cancer therapeutics, 2010)
Read-outs that look alike come from different tables or passages of the source.

Key:
[1] = type: in vivo, CD-1 mice; details: for Kp: brain and plasma
GBM culture 2414 = experiment: XTT cell proliferation assay; type: cell-based, Mouse; details: Mus musculus, 36 h
How it was run: (§1)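 Primary human or mouse GBM cultures (DMEM, 10% FBS) were seeded at 5000 cells per 96-well well. Cells were cultured with test compound or vehicle for 36 h. Proliferation was read by XTT assay in quadruplicate. IC50 came from nonlinear-regression curve fitting.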

GBM culture 46 = experiment: XTT cell proliferation assay; type: cell-based, Mouse; details: Mus musculus, 36 h
How it was run: as §1

GBM culture 69 = experiment: XTT cell proliferation assay; type: cell-based, Mouse; details: Mus musculus, 36 h
How it was run: as §1

GBM culture 42 = experiment: XTT cell proliferation assay; type: cell-based, Mouse; details: Mus musculus, 36 h
How it was run: as §1

GBM culture 2736 = experiment: XTT cell proliferation assay; type: cell-based, Mouse; details: Mus musculus, 36 h
How it was run: as §1

GBM culture GBM-1 = experiment: XTT cell proliferation assay; type: cell-based, Mouse; details: Mus musculus, GBM1, 36 h
How it was run: as §1

GBM culture 41 = experiment: XTT cell proliferation assay; type: cell-based, Mouse; details: Mus musculus, 36 h
How it was run: as §1

GBM culture GBM-2 = experiment: XTT cell proliferation assay; type: cell-based, Mouse; details: Mus musculus, GBM2, 36 h
How it was run: as §1

GBM culture 2000 = experiment: XTT cell proliferation assay; type: cell-based, Mouse; details: Mus musculus, 36 h
How it was run: as §1

GBM culture 2227 = experiment: XTT cell proliferation assay; type: cell-based, Mouse; details: Mus musculus, 36 h
How it was run: as §1

GBM culture 2231 = experiment: XTT cell proliferation assay; type: cell-based, Mouse; details: Mus musculus, 36 h
How it was run: as §1

GBM culture 2415 = experiment: XTT cell proliferation assay; type: cell-based, Mouse; details: Mus musculus, 36 h
How it was run: as §1

GBM culture 102 = experiment: XTT cell proliferation assay; type: cell-based, Mouse; details: Mus musculus, 36 h
How it was run: as §1

GBM culture 103 = experiment: XTT cell proliferation assay; type: cell-based, Mouse; details: Mus musculus, 36 h
How it was run: as §1

GBM culture GBM15 = experiment: XTT cell proliferation assay; type: cell-based, Human; details: Homo sapiens, 36 h
How it was run: as §1

GBM culture GBM43 = experiment: XTT cell proliferation assay; type: cell-based, Human; details: Homo sapiens, 36 h
How it was run: as §1

GBM culture GBM39 = experiment: XTT cell proliferation assay; type: cell-based, Human; details: Homo sapiens, GBM39, 36 h
How it was run: as §1

GBM culture GBM59 = experiment: XTT cell proliferation assay; type: cell-based, Human; details: Homo sapiens, 36 h
How it was run: as §1

GBM culture GBM6 = experiment: XTT cell proliferation assay; type: cell-based, Human; details: Homo sapiens, GBM6, 36 h
How it was run: as §1

GBM culture GBM12 = experiment: XTT cell proliferation assay; type: cell-based, Human; details: Homo sapiens, 36 h
How it was run: as §1

GBM culture GBM22 = experiment: XTT cell proliferation assay; type: cell-based, Human; details: Homo sapiens, 36 h
How it was run: as §1

GBM culture GBM8 = experiment: XTT cell proliferation assay; type: cell-based, Human; details: Homo sapiens, 36 h
How it was run: as §1

[2] = tested on: EGFR-driven mouse GBM tumor primary cell cultures (GBM-1 & -2); experiment: Cell counting, growth of GBM cell cultures under drug; type: cell-based; details: increasing concentrations for 24 hours; 250 nM over time
How it was run: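 Mouse primary GBM cultures (GBM-1: wild-type plus vIII EGFR; GBM-2: EGFRvIII), alongside primary mouse astrocytes, kept in DMEM with 10% FBS. Cells exposed to increasing test-compound concentrations for 24 h, or to 250 nM for varying times. Viable cells counted and expressed as percent of untreated cells. Mean of triplicates with S.D.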

[3] = tested on: primary astrocytes cultures; experiment: Cell counting, growth of primary astrocytes under drug; type: cell-based, Mouse; details: increasing concentrations for 24 hours; 250 nM over time
How it was run: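 Primary mouse astrocyte cultures were grown with rising compound concentrations for 24 h, then counted. A second set was exposed to 250 nM for the indicated times before viable-cell counts. Counts are expressed as % of untreated cells. Values are means of triplicates with SD; t-test.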

GBM cells = experiment: Apoptosis analysis; type: cell-based, Mouse; details: 250 nM
How it was run: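 Two apoptosis read-outs on primary mouse GBM cultures (DMEM, 10% FBS), each with 250 nM compound for the indicated times. Pyknotic nuclei: 10,000 cells per chamber-slide well, fixed in fresh 4% PFA for 15 min, Hoechst 33258 at 5 µg/ml for 5 min. Nuclei were scored by fluorescence microscopy as % pyknotic over total across three areas. Cleaved caspase-3: western blot. Mean of three independent experiments ± SD.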

[4] = tested on: Hsp90 client proteins EGFR, Akt, Cdk4 and Cyclin D1; experiment: Immunoblot analysis of Hsp90 client proteins in mouse GBM cultures; type: cell-based
How it was run: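 Mouse GBM-1 and GBM-2 cultures and primary astrocytes treated with 250 nM test compound for varying times, or for 24 h against vehicle. RIPA lysates with 5 mM Na3VO4 and protease inhibitors. 40 µg resolved by SDS-PAGE onto PVDF, blocked in TBS-T/BSA/milk. Primary antibodies overnight at 4°C, secondary 1:10000 for 1 h at room temperature, ECL detection. Dynamin as control.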

[5] = tested on: Hsp90 client proteins EGFR, Akt, Cdk4 and CyclinD1; experiment: Immunoblot analysis of Hsp90 client proteins in human GBM cultures; type: cell-based; details: human primary GBM culture cells; 250 nM, 24 hours
How it was run: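 Human primary GBM cultures in DMEM with 10% FBS, given 250 nM test compound or vehicle for 24 h. Lysed in RIPA with 5 mM Na3VO4 and protease inhibitors. Equal protein (40 µg) resolved by SDS-PAGE, transferred to PVDF, blocked in TBS-T with 1% BSA and 5% milk. Primary antibodies overnight at 4°C, secondary 1:10000 for 1 h at room temperature, ECL.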

[6] = tested on: EGFRvIII-driven GBM tumors; experiment: Treatment of mice bearing GBM tumors; type: in vivo
How it was run: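 Adult (≥3 months) conditional EGFR*/Cdkn2a/Pten/CAG-luc mice under ketamine/xylazine received 250 nL adeno-CMV-Cre stereotaxically into the brain. Tumours were followed by luciferin (225 mg/kg IP) bioluminescence and randomised at the signal threshold. Dosing: 100 mg/kg IP in DMA/Tween 20/Cremophor/saline vehicle, or vehicle alone, thrice weekly ×2 weeks, then twice weekly for >100 days. At 180 days, survivors were perfused with PFA; coronal paraffin sections were H&E-stained. N=5 control, N=4 treated.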

[7] = Hepatotoxicity and toxicity on exposure in mice; type: in vivo
[8] = Brain concentrations of HSP90 inhibitors after a single i.p. injection; details: NCR-Nude, mouse, intraperitoneal
[9] = male, CD-1, mouse, brain, iv, 25 mg/kg
[10] = male, CD-1, mouse, brain, iv, 70 mg/kg
[11] = male, CD-1, mouse, plasma, iv, 25 mg/kg
[12] = male, CD-1, mouse, plasma, iv, 70 mg/kg
[13] = repeat dose, 25 mg/kg i.v. every other day

With `O=C1OCC/C=C/CC/C=C/C(=N/OCC(=O)N2CCCCC2)Cc2c(Cl)c(O)cc(O)c21` [NXD30001] the “AUC(0-t)” value ([1]; brain, repeated i.v. injections 25 mg/kg every other day, 7 doses) was 940 ng·h/g, the “AUC(0-t)” value ([1]; brain, single i.v. injection 70 mg/kg) was 1073 ng·h/g and the Kp ([1]; male, CD-1, mouse, iv, 25 mg/kg) was 0.135. It also gave a Kp ([1]; male, CD-1, mouse, iv, 70 mg/kg) of 0.201, a Cmax [1, 9] of 210 ng/g and a Tmax [1, 9] of 0.25 h. For the same compound, the half-life [1, 9] was 8.99 h, the Cmax [1, 10] was 223 ng/g and the Tmax [1, 10] was 0.5 h. The half-life [1, 10] was 4.07 h, the AUC(0-t) [1, 11] was 6960 ng·h/mL and the C0 at 0.5 h [1, 11] was 4530 ng/mL. For the same compound, the Vd [1, 11] was 27.9 L/kg, the clearance [1, 11] was 59.8 mL/min/kg and the half-life [1, 11] was 5.4 h. For the same compound, the AUC(0-t) [1, 12] was 5350 ng·h/mL, the C0 [1, 12] was 2140 ng/mL and the Vd [1, 12] was 51.5 L/kg. For the same compound, the clearance [1, 12] was 217 mL/min/kg, the half-life [1, 12] was 2.74 h and the “concentration detected in brain prior to the last dose” value [1, 13] was “less than 10 ng/g”. For the same compound, the “concentration detected in plasma prior to the last dose” value [1, 13] was “less than 10 ng/mL”, the IC50 (GBM culture 2414) was 31.7 ± 4.9 nM and the IC50 (GBM culture 46) was 54.3 ± 12.5 nM. The IC50 (GBM culture 69) was 73.4 ± 2.5 nM, the IC50 (GBM culture 42) was 73.8 ± 0.7 nM and the IC50 (GBM culture 2736) was 77.6 ± 2.8 nM. The IC50 (GBM culture GBM-1) was 78.3 ± 8.3 nM, the IC50 (GBM culture 41) was 80.2 ± 5.9 nM and the IC50 (GBM culture GBM-2) was 111 ± 9.4 nM. It also gave an IC50 (GBM culture 2000) of 115 ± 9.4 nM, an IC50 (GBM culture 2227) of 134 ± 7.7 nM and an IC50 (GBM culture 2231) of 146 ± 3.7 nM. It also gave an IC50 (GBM culture 2415) of 251 ± 57.7 nM, an IC50 (GBM culture 102) of 360 ± 21.6 nM and an IC50 (GBM culture 103) of 576 ± 14.8 nM. For the same compound, the IC50 (GBM culture GBM15) was 60.7 ± 0.5 nM, the IC50 (GBM culture GBM43) was 86.3 ± 0.2 nM and the IC50 (GBM culture GBM39) was 111.6 ± 1 nM. The IC50 (GBM culture GBM59) was 232 ± 13.2 nM, the IC50 (GBM culture GBM6) was 1220 ± 35.1 nM and the IC50 (GBM culture GBM12) was 2330 ± 60 nM. For the same compound, the IC50 (GBM culture GBM22) was 5260 ± 152 nM, the IC50 (GBM culture GBM8) was 5690 ± 450 nM and the “inhibition of GBM cell growth” value [2] was “dose and time dependent inhibition of GBM cell growth”. For the same compound, the “inhibition of astrocyte growth” value [3] was “but not of astrocytes”, the “cleaved-caspase 3 (western blot)” value (GBM cells) was “appearance of cleaved-caspase 3” and the “increase in apoptosis level (pyknotic nucleated cells)” value (GBM cells) was 10 fold. For the same compound, the “Hsp90 client protein levels (western blot)” value (shortened to “Hsp90 client protein levels”) ([4]; GBM-1 & -2 cultures, 250 nM for the indicated times) was “degradation of the Hsp90 client proteins EGFR, Akt, Cdk4 and Cyclin D1”, the “Hsp90 client protein levels” value ([4]; mouse primary GBM culture cells, 250 nM, 24 hours) was “deplete the Hsp90 client proteins EGFR, Akt, Cdk4 and CyclinD1” and the “Hsp90 client protein levels” value [5] was “deplete the Hsp90 client proteins EGFR, Akt, Cdk4 and CyclinD1”. For the same compound, the “effect on survival (Kaplan-Meier)” value ([6]; 100 mg/kg i.p. thrice weekly (X2) then twice weekly, versus vehicle) was “statistically significant prolongation in survival”, the “survival of treated animals” value ([6]; half of the treated animals, 100 mg/kg i.p. thrice weekly (X2) then twice weekly, N=4 treated) was greater than 180 days and the “histological analysis of H&E stained brain sections of surviving animals” value ([6]; surviving treated animals, after 180 days) was “few remaining tumor cell clusters”. The “toxicity observed in the treated animals” value ([7]; GBM-bearing mice treated with 100 mg/kg i.p.) was “absence of toxicity”, the hepatotoxicity ([7]; short and long term exposure in mice, data not shown and ref 13) was “does not result in hepatotoxicity” and the concentration at 6 h ([8]; 100 mg/kg) was 676 ng/g. It also gave a concentration at 12 h ([8]; 100 mg/kg) of 823 ng/g, a concentration at 24 h ([8]; 100 mg/kg) of 271 ng/g and a concentration at 48 h ([8]; 100 mg/kg) of 10.7 ng/g. For the same compound, the concentration at 6 h ([8]; 150 mg/kg) was 1440 ng/g, the concentration at 12 h ([8]; 150 mg/kg) was 3420 ng/g and the concentration at 24 h ([8]; 150 mg/kg) was 900 ng/g. The concentration at 48 h ([8]; 150 mg/kg) was 116 ng/g.
